Among the data in ChEMBL document CHEMBL4513216, “Probing the Open Global Health Chemical Diversity Library for Multistage-Active Starting Points for Next-Generation Antimalarials” (ACS Infect Dis, 2020) are cytotoxicity values, retold here.

SMILES strings stand for the structures.

The data set in a line: Toxicity liver stage against HepG2, at 10uM. It is filed as cell-based. Details: test concentration 10 uM, cell line HepG2-A16-CD81EGFP. Conditions: human, HepG2-A16-CD81EGFP cells; read-out: INHIBITION
The essentials: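 Uninfected HepG2-A16-CD81EGFP cells, 3 × 10^3 per well, 1536-well, plated on prespotted compound at 10 μM final, parasite-free screening media added to match infected plates; puromycin 10 μM positive, DMSO 0.5% negative; run in parallel with 48 h PbLuc assay at 37 °C, 5% CO2; viability by CellTiter-Glo luminescence, normalized to controls.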
`CCn1cc(-c2cc(C(=O)N3CCOCC3)c3cc(Cl)ccc3n2)cn1`: the cytotoxicity at 10 µM was -1.53%.
In the case of `COCCC1COC2(CCN(C(=O)C3CCCCC3)CC2)C1` (stereo unspecified) it was 7.4%; in that of `CC(CO)CNC(=O)c1cc2cccc(F)c2o1` (stereo unspecified), 8.13%; in that of `Cc1ccc(CN2CC[C@]3(C[C@H](OCc4ccccn4)CO3)C2)o1`, -0.617%.
In the case of `COc1ccc(-c2nc3c([nH]2)CCCNC3=O)cc1OC` it was 26.6%; in that of `CCOC1CCCN(C(=O)c2[nH]nc(C3CC3)c2Br)C1` (stereo unspecified), -5.4%; in that of `CC(CC(=O)N1CCCS1(=O)=O)c1ccccc1C(F)(F)F` (stereo unspecified), 8.92%.
For the molecule `CSc1ccccc1NC(=O)c1ccc(N2CCOCC2)nn1`, the cytotoxicity at 10 µM stood at 0.951%.
With `CN1CCN(S(=O)(=O)c2cccc(S(=O)(=O)C3CCS(=O)(=O)C3)c2)CC1` (stereo unspecified), the cytotoxicity at 10 µM stood at 6.29%.
The value for `COc1nn(C)c2c1CCCN(C(=O)c1cccc3cccnc13)C2` was -104%; that for `CC(C)c1ccc(C#N)c(N2CC(C)(C)[C@@](C)(O)C2)n1` was 2.71%; that for `Cn1c(CS(=O)(=O)Cc2ccc(Cl)cc2)cc(=O)n(C)c1=O` was 5.59%.
For `CCC[C@H]1CN(CCS(C)(=O)=O)C[C@@H]1NC(=O)Cn1cc(C)cn1`, the cytotoxicity at 10 µM is 2.72%.
In the case of `CC(=O)N1CCC2(CC1)NC(=O)[C@H]1CN(Cc3cccnc3)C[C@H]12` it was -1.77%; in that of `COC(=O)c1cccnc1N1CCC(Oc2cccc(F)c2)CC1`, 3.31%.
The value for `Cc1cc(CS(=O)(=O)NC2CCCCC2)on1` was 2.92%; that for `COc1cc(NC(=O)N2CCCC2c2ccco2)cc(OC)c1` (stereo unspecified) was 4.65%; that for `Nc1nc2c(c(NC(Cn3cccn3)c3ccccc3)n1)CCNCC2` (stereo unspecified) was -12.3%.
In the case of `O=C(NCc1cccc(F)c1)NCC(O)c1cccc(F)c1` (stereo unspecified) it was -7.58%; in that of `Cn1c(N)c2c(=O)n(C)c(-c3ccc(Cl)cc3)cc2c(C#N)c1=O`, -8.91%.
As to `CCc1n[nH]c(C2CN(C(=O)CCOCC(F)(F)F)CCO2)n1` (stereo unspecified), the cytotoxicity at 10 µM is 10.4%.
For the molecule `O=C(CSc1ccc(F)c(F)c1)NS(=O)(=O)c1ccc2c(c1)OCCO2`, the cytotoxicity at 10 µM is -4.28%.
The value for `COCC(c1cccc(C(F)(F)F)c1)N(C)C(=O)c1cccnc1` (stereo unspecified) was -5.28%.
The value for `c1nc2c(c(N3CCOCC3)n1)CCNCC2` was -2.36%; that for `Cc1nc(CNC(=O)NC(C)c2ccc3c(c2)OCCO3)cs1` (stereo unspecified) was -2.61%; that for `CCOC(=O)[C@]12CCCN(Cc3ccco3)C[C@H]1CN(S(C)(=O)=O)C2` was 6.86%.
In the case of `CCOC(=O)CCC(=O)N1CCC(Oc2ccc(C(F)(F)F)cn2)CC1` it was 11.6%; in that of `COc1ccc2c(c1)C(NCCc1ncc(C)s1)CCCO2` (stereo unspecified), -3.86%; in that of `O=C1COC2(CCN(Cc3ccco3)CC2)CN1CCn1cccn1`, 10.2%.
Consider `COCCS(=O)(=O)Cc1csc(NC(C)=O)n1`, for which the cytotoxicity at 10 µM was -2.93%.
In the case of `NC(=O)c1ccn(COc2ccccc2Cl)n1` it was 2.96%; in that of `CCN1Cc2c(C(=O)NCC3CC3)ncn2-c2ccccc2S1(=O)=O`, -12.2%; in that of `Cc1ccnn1CC(=O)N(C)Cc1ccc(-n2cccn2)cc1`, 0.0616%.
The value for `Cn1c(-c2ccccc2Cl)nc2cc(C(=O)NCC3(C)COC3)cnc21` was 1.59%; that for `Cc1nn(C)c(C)c1Cc1nc(N(C)C)no1` was 7.06%; that for `Cc1nc(NC(=O)C(C)S(C)(=O)=O)sc1Cc1ccc(F)cc1` (stereo unspecified) was 4.52%.
In the case of `CSc1ccc2cc(CN(C)CCc3cn[nH]c3)c(=O)[nH]c2c1` it was -7.23%; in that of `Cn1cnc2c1CCN(CC(=O)N(Cc1ccccc1F)C1CC1)C2`, 4.91%.
For the molecule `Cc1noc(C)c1CN(C)Cc1csc(-c2ccc(C(C)C)cc2)n1`, the cytotoxicity at 10 µM amounted to 54.8%.
In the case of `Cc1cc(C(=O)N(C)S(=O)(=O)C(C)C)ccc1F` it was -54.3%; in that of `CC(C)(C)OC(=O)N1CCCCC1C(=O)NCc1cc[nH]n1` (stereo unspecified), 1.41%.
`Cc1nc2cc(-c3nccn3C)nn2c(N2CCC(O)CC2)c1C`: the cytotoxicity at 10 µM is -3.31%.
Consider `COCCN1CCC(NCc2cccnc2)C1` (stereo unspecified), for which the cytotoxicity at 10 µM was -10.4%.
In the case of `c1cnn(CC2CCCN2c2ncnc3c2CCC3)c1` (stereo unspecified) it was 41.2%; in that of `Cc1nn(C)c(C)c1CN(Cc1cccn1-c1ccccn1)C(C)C`, 0.936%; in that of `CCn1c(CN2CCOC(Cn3cncn3)C2)nc2c(F)cccc21` (stereo unspecified), -5.42%.
In the case of `CN(C)S(=O)(=O)c1ccc(CN2CCCC2c2ccsc2)o1` (stereo unspecified) it was -8.72%; in that of `Cc1cncc(C(=O)N2CCCCC2c2nc(C)cs2)c1` (stereo unspecified), -3.66%; in that of `CS(=O)(=O)c1cn[nH]c1C1CCCN(C(=O)CN2CCOCC2)C1` (stereo unspecified), -22.8%.
In the case of `CC(C)NC(=O)CN1CCSC2(CCCCC2)C1` it was -13.7%; in that of `O=C(Cn1cccn1)N1CCC(Oc2ccc(C(F)(F)F)cn2)CC1`, 8.77%; in that of `Cc1ccc(C)c(CSc2nnc(C(N)C(C)C)o2)c1` (stereo unspecified), 9.24%.
Turning to `Nc1cc(-c2ccc(C(=O)O)cc2O)c2cc[nH]c2n1`, the cytotoxicity at 10 µM is 10.3%.
The value for `CC(=O)c1ccc(OCC(=O)NS(=O)(=O)c2ccc(C)s2)cc1` was -8.9%; that for `O=C(NCc1ccco1)N1CCC(n2cc(-c3ccccn3)nn2)CC1` was 16.9%.
In the case of `c1ccc(-c2cc(CN3C[C@H]4CC[C@@H](C3)N(CC3CC3)C4)on2)cc1` it was -4%.
In the case of `Cc1nc(N)nc(C)c1CC(=O)NCc1ccc2nonc2c1` it was 5.6%; in that of `Cc1nn(C)c(C)c1CC(=O)N1CCC(N(C)c2cccnn2)CC1`, -3.33%; in that of `Cc1csc(CN2CCC[C@]3(C[C@H](OCC4CC4)CO3)C2)n1`, -141%.
With `CN(CCc1noc(C2CC2)n1)C(=O)CN1C(=O)COc2ccccc21`, the cytotoxicity at 10 µM is -141%.
In the case of `NC(=O)CSc1ccccc1NC(=O)C1CCCC1` it was -135%.
Consider `Cc1noc(C)c1CN(C)C(=O)c1ccc(C(N)=O)nc1`, for which the cytotoxicity at 10 µM is -4.24%.
In the case of `CN(C)C(=O)CNC(CC(F)(F)F)c1ccc(F)cc1` (stereo unspecified) it was -3.08%; in that of `Cc1cc(Oc2ccc(NC(=O)C3CC3)cc2)cc(C2CCNCC2)n1`, -6.18%.
The value for `O=C(C1CC(=O)N(c2n[nH]c3cc(Br)ccc23)C1)N1CCSCC1` (stereo unspecified) was -1.91%; that for `CCc1cc(N2CCN(C(C)=O)CC2)n2nc(C)c(C)c2n1` was 3.96%; that for `CCc1nnsc1C(=O)N1CCCC(c2nc3ccccc3[nH]2)C1` (stereo unspecified) was 4.52%.
In the case of `CN(CCN1CCN(c2ccccc2)CC1)C(=O)Nc1ccccn1` it was 6.37%; in that of `CNC(=O)N1CCC2(CC1)CNc1ccc(F)cc12`, 10.1%; in that of `Cc1csc([C@@H]2C[C@H]3CN(c4ncc(F)cn4)C[C@H]3O2)n1`, 6.88%.
As for `COCc1ccccc1NC(=O)c1ccoc1`, the cytotoxicity at 10 µM is -2.17%.
